Screens as filed in PubChem.
T cruzi repl – T. cruzi replication inhibition; T. cruzi beta-gal in NIH3T3, luminescence, 90 h; hit rate 1.4% among 300,000; inhibition, % (test concentration not listed);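 active means mean inhibition across valid replicates above about 55%, limit read from the data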;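 further: signal also drops with host cell toxicity which is not excluded here; 0% = plate median of DMSO wells and 100% = zero luminescence signal; higher percent means less beta-gal luminescence so fewer parasites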
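Material: NIH/3T3 host cells with β-galactosidase reporter T. cruzi; Input: 5,000 host fibroblasts per well; Medium: DMEM, 2% fetal bovine serum; Compound: 50 nL DMSO compound solution per well; Schedule: 3 h host attachment, then at least 90 h co-culture; Detection: luminescent β-galactosidase signal after 60 min lysis.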
Lmaj promast – inhibitors of Leishmania major promastigote growth | Leishmania major promastigotes, resazurin fluorescence viability | inhibition, % at 10 µM | hit rate 9% among 200,000; in the data active means inhibition above about 50%;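 further: promastigotes grown with compound for 44 hours at 28 °C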
HSF1 activator – increases HSF-1 driven luciferase reporter signal | hit rate 1.7% among 300,000 | AID 504408 | activation, % at 9 µM | NIH3T3-HGL HSF-1 luciferase reporter, MG132, 8 h; 100% = twice DMSO control signal;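 active means mean replicate activation of at least 50% with a set share of replicates each reaching 50%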;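 further: 0% = median of the neutral control wells and 100% = twice that signal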
Hsp70 activator – switches on Hsp70 transcription. HeLa Hsp70 promoter luciferase reporter, luminescence; scaled: vehicle 0, proteasome-inhibitor control 100%. activation, % at 10 µM. hit rate 0.04% among 200,000. AID 1203;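 active means activation above the mean across all tested compounds plus 3 SD, cutoff set per campaign, cut at about 5.5% in these data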;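 further: 100% = MG132 at 30 µM as the positive control and 0% = DMSO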
HSF1 inhib – HSF1 inhibition; activity change, negative = inhibition, % at 7.5 µM (by protocol); NIH3T3-HGL HSE-luciferase, MG132-induced, luminescence 8 h; active compounds read low; hit rate 0.77% among 300,000;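 active means more than half of replicate wells show activity change below -50%, luminescence cut by over half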;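 further: luciferase reports HSF-1 transcriptional activity via heat shock element; 0% = median of DMSO wells and -100% = zero luminescence signal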
* marks the source's active call; other numbers are inactive results. Shown is part of a subset that was picked to be rich in hits.

CCOc1ccc(CN2CCC(C(=O)N3CCN(c4ccccc4F)CC3)CC2)cc1OC was read as T cruzi repl 69*, Lmaj promast -5, HSF1 activator -6, Hsp70 activator 0 and HSF1 inhib -5.
O=C(NCCc1ccccc1)c1noc2c1CCc1ccccc1-2 was read as T cruzi repl -3, Lmaj promast -12, HSF1 activator 52*, Hsp70 activator 0 and HSF1 inhib 24.
Screening Cc1ccc(NC(=S)N2CCC(N(C)CC3CCCO3)CC2)c(C)c1 (configuration not stated) returned T cruzi repl -10, Lmaj promast 90*, HSF1 activator -1, Hsp70 activator 0 and HSF1 inhib 5.
`O=C(NC1CCCCC1)C(c1ccccn1)N(C(=O)c1csnn1)C1CCCCC1` (configuration not stated) gave T cruzi repl 3, Lmaj promast -3 and Hsp70 activator 0.
For O=C1c2ccccc2C(=O)N1CCCCN(C(=O)c1cccc([N+](=O)[O-])c1)c1ccc(Cl)cc1 the results were T cruzi repl 27, Lmaj promast 54*, HSF1 activator inconclusive, Hsp70 activator 0 and HSF1 inhib 26.
C=CCn1c(SCc2csc(-c3ccc(Cl)cc3)n2)nnc1-c1ccccc1OC was read as T cruzi repl 32, Lmaj promast 70*, HSF1 activator 58*, Hsp70 activator 0 and HSF1 inhib 30.
`NC(=O)c1nsc(C(=O)N(CC(=O)NC2CCCCC2)Cc2ccc(F)cc2)c1N` gave T cruzi repl -9, HSF1 activator 36 and HSF1 inhib 3.
`COc1ccc(OC)c(NC(=O)NCCCCc2ccccc2)c1` gave T cruzi repl 40, HSF1 activator 9 and HSF1 inhib -4.
For CCN(CC)S(=O)(=O)c1ccc(Cl)c(C(=O)OC2CC(C)OC2=O)c1 (configuration not stated) the results were T cruzi repl -10, HSF1 activator 3 and HSF1 inhib 3.
`CN(Cc1ccccc1)C(=O)CN1C(=O)NC(C)(c2ccc(Cl)cc2)C1=O` (configuration not stated) gave T cruzi repl 6, HSF1 activator -14 and HSF1 inhib 0.
Screening O=C1C(C=NCc2ccncc2)=C(O)c2ccccc21 returned T cruzi repl -4, Lmaj promast -8, HSF1 activator 2, Hsp70 activator 0 and HSF1 inhib -3.
For CC(CNC(=O)CCC(=O)N1CCOc2ccc(Cl)cc21)c1ccccc1 (configuration not stated) the results were T cruzi repl 3, HSF1 activator 4 and HSF1 inhib 4.
CCN(CC)CCCNC(=O)c1cc2c(Cl)nc3ccccc3c2s1 was read as T cruzi repl 50, Lmaj promast 98*, HSF1 activator 42, Hsp70 activator 0 and HSF1 inhib 7.
`COc1ccc(-c2cc(C(F)(F)F)nc(S(=O)(=O)CCC(=O)N3CCOCC3)n2)cc1` gave T cruzi repl -43, Lmaj promast 18, HSF1 activator 106*, Hsp70 activator 0 and HSF1 inhib 79.
`O=C(COC(=O)C1=COCCO1)Nc1ccc2c(c1)OCO2` gave T cruzi repl 4, Lmaj promast -10, HSF1 activator -72, Hsp70 activator -1 and HSF1 inhib -63*.
`COc1ccc(NC(=O)C(Sc2nnc(-c3ccncc3)n2-c2ccccc2C)c2ccccc2)cc1Cl` (configuration not stated) gave T cruzi repl 49, Lmaj promast 99*, HSF1 activator 53*, Hsp70 activator 0 and HSF1 inhib 17.
`CC1CC(C)CN(c2ccc(C(=O)NCc3ccc4c(c3)OCO4)cc2[N+](=O)[O-])C1` (configuration not stated) gave T cruzi repl 65*, Lmaj promast 6, HSF1 activator -5, Hsp70 activator 0 and HSF1 inhib 3.
For CC(=O)Nc1ccc2oc(-c3ccccc3Br)nc2c1 the results were T cruzi repl -10, Lmaj promast 6, HSF1 activator inconclusive, Hsp70 activator 0 and HSF1 inhib 9.
`Cc1nc(NC(=O)C2CC2)sc1C(=O)Nc1ccccc1Cl` gave T cruzi repl 0, HSF1 activator 39 and HSF1 inhib 25.
Screening CN1/C(=C\C(=O)COC(=O)c2ccc([N+](=O)[O-])o2)C(C)(C)c2ccccc21 returned T cruzi repl 17, Lmaj promast 81*, HSF1 activator 33, Hsp70 activator 0 and HSF1 inhib 7.
For Cc1[nH][nH]c(=O)c1C(c1ccc(-c2ccc(F)cc2)o1)c1c(C)[nH][nH]c1=O the results were T cruzi repl -19, Lmaj promast 99*, HSF1 activator 26, Hsp70 activator 0 and HSF1 inhib 19.
For CCOc1ccc(NC(=O)CC2C(=O)N(CC)C(=S)N2CCN2CCOCC2)cc1 (configuration not stated) the results were T cruzi repl 22, Lmaj promast -4, HSF1 activator -15, Hsp70 activator 0 and HSF1 inhib 6.
Nc1nc(Nc2ccccc2)nc2ccccc12 was read as T cruzi repl inconclusive, Lmaj promast 80*, HSF1 activator 39, Hsp70 activator 0 and HSF1 inhib 20.
